According to PMC9780517 (Experimental and Therapeutic Medicine, 2022):
“Also recorded” adds a separate entry of the source.

Experiments:
[1] = tested on: hiPSC-CMs; test: Myocardial cell activity; type: cell-based, human; settings: for Effect on Ampl (cell activity / cell viability) / Effect on BPM (beats per minute): concentration relative to ETPC
Procedure, shortened: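 Human iPSC-derived cardiomyocytes (mostly ventricular; four batches) were grown 14-21 days on fibronectin-coated impedance/field-potential sensor plates at 37°C, 5% CO2. The medium was changed on dosing day, and test compound was added 3-4 h later, with 0.1% DMSO as control. Reads were taken every 30 min for 2 h, then every 2 h for >24 h. There were 3-4 concentrations, triplicate wells each. Ampl and BPM were normalized to pre-dose values.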

[2] = after intravenous administration; cited from earlier work
[3] = tested on: hiPSC-CMs; test: Field potential; type: cell-based, human; settings: for FPDc prolongation (in words): concentration relative to ETPC
[4] = ref 21 (Blinova et al); cited from earlier work

CCCCc1oc2ccccc2c1C(=O)c1cc(I)c(OCCN(CC)CC)c(I)c1 [Amiodarone]
Effect on Ampl (cell activity / cell viability) [1]: decreased the cell activity of cardiomyocytes at concentrations greater than ETPC
Effect on BPM (beats per minute) [1]: decreased BPM at a concentration greater than ETPC
TdP incidence [2]: ~ 15%

COc1ccc(CCN2CCC(Nc3nc4ccccc4n3Cc3ccc(F)cc3)CC2)cc1 [Astemizole]
Effect on Ampl (cell activity / cell viability) [1]: decreased the activity of cardiomyocytes at a concentration higher than ETPC
Effect on BPM (beats per minute) [1]: decrease BPM
Arrhythmia-like waveforms (in words) [3]: caused arrhythmia-like waveforms

CN1CCN(CCCCN2C(=O)CN(/N=C/c3ccc(-c4ccc(Cl)cc4)o3)C2=O)CC1 [Azimilide]
Arrhythmia-like waveforms (in words) [3]: induce arrhythmia-like waveforms
FPDc prolongation (in words) [3]: FPDc prolongation at concentrations lower than ETPC

CC(C)COCC(CN(Cc1ccccc1)c1ccccc1)N1CCCC1 (stereo not drawn) [Bepridil]
Predicted risk, LR model of Blinova et al [4]: low-risk
Arrhythmia-like waveforms (in words) [3]: induce arrhythmia-like waveforms
Concentration at which arrhythmia-like waveforms were observed [3]: 312.5 times of the ETPC
FPDc prolongation (in words) [3]: not induce FPDc prolongation; also recorded: no FPDc prolongation was observed

CN(C)CCCN1c2ccccc2Sc2ccc(Cl)cc21 [Chlorpromazine]
Predicted risk, LR model of Blinova et al [4]: low-risk
Effect on Ampl (cell activity / cell viability) [1]: decreased the activity of cardiomyocytes at a concentration higher than ETPC
Effect on BPM (beats per minute) [1]: decrease BPM

COc1cc(N)c(Cl)cc1C(=O)NC1CCN(CCCOc2ccc(F)cc2)CC1OC (stereo not drawn) [Cisapride]
Effect on Ampl (cell activity / cell viability) [1]: decreased the activity of cardiomyocytes at a concentration higher than ETPC
Effect on BPM (beats per minute) [1]: decrease BPM

CC[C@H]1OC(=O)[C@H](C)[C@@H](O[C@H]2C[C@@](C)(OC)[C@@H](O)[C@H](C)O2)[C@H](C)[C@@H](O[C@@H]2O[C@H](C)C[C@H](N(C)C)[C@H]2O)[C@](C)(OC)C[C@@H](C)C(=O)[C@H](C)[C@@H](O)[C@]1(C)O [Clarithromycin]
Effect on Ampl (cell activity / cell viability) [1]: decreased the activity of cardiomyocytes at a concentration higher than ETPC
Effect on BPM (beats per minute) [1]: decrease BPM
FPDc prolongation (in words) [3]: no FPDc prolongation was observed; also recorded: FPDc showed shortening
FPDc prolongation at the highest concentration ([3]; highest concentration of 100 µM, repeated in triplicate): no FPDc prolongation was observed

CN1CCN(C2=Nc3cc(Cl)ccc3Nc3ccccc32)CC1 [Clozapine]
Arrhythmia-like waveforms (in words) [3]: caused arrhythmia-like waveforms
Concentration at which FPDc prolongation was observed [3]: 42 % of the ETPC

COc1ccc([C@@H]2Sc3ccccc3N(CCN(C)C)C(=O)[C@@H]2OC(C)=O)cc1 [Diltiazem]
Effect on Ampl (cell activity / cell viability) [1]: decreased the activity of cardiomyocytes at a concentration higher than ETPC
Effect on BPM (beats per minute) [1]: BPM was decreased

CC(C)N(CCC(C(N)=O)(c1ccccc1)c1ccccn1)C(C)C (stereo not drawn) [Disopyramide]
Effect on Ampl (cell activity / cell viability) [1]: decreased cell activity at concentrations less than ETPC
Arrhythmia-like waveforms (in words) [3]: induce arrhythmia-like waveforms
FPDc prolongation (in words) [3]: FPDc prolongation at concentrations lower than ETPC

CN(CCOc1ccc(NS(C)(=O)=O)cc1)CCc1ccc(NS(C)(=O)=O)cc1 [Dofetilide]
Beating of the cells at the maximum concentration ([1]; 0.3 µm (150 times of the ETPC)): cells stopped beating
Arrhythmia-like waveforms (in words) [3]: no arrhythmia-like events were observed; also recorded: No arrhythmia-like waveforms were observed
Concentration at which arrhythmia-like waveforms were observed [3]: > 150 times of the ETPC
FPDc prolongation (in words) [3]: FPDc prolongation at concentrations higher than ETPC

O=c1[nH]c2ccccc2n1CCCN1CCC(n2c(=O)[nH]c3cc(Cl)ccc32)CC1 [Domperidone]
Arrhythmia-like waveforms (in words) [3]: caused arrhythmia-like waveforms

O=C(CCCN1CC=C(n2c(=O)[nH]c3ccccc32)CC1)c1ccc(F)cc1 [Droperidol]
Effect on Ampl (cell activity / cell viability) [1]: decreased the activity of cardiomyocytes at a concentration higher than ETPC
Effect on BPM (beats per minute) [1]: decrease BPM
Arrhythmia-like waveforms (in words) [3]: caused arrhythmia-like waveforms

O=C(NCC1CCCCN1)c1cc(OCC(F)(F)F)ccc1OCC(F)(F)F (stereo not drawn) [Flecainide]
Concentration at which arrhythmia-like waveforms were observed [3]: 1.33 times of the ETPC

CCCCCCCN(CC)CCCC(O)c1ccc(NS(C)(=O)=O)cc1 (stereo not drawn) [Ibutilide]
Effect on Ampl (cell activity / cell viability) [1]: decreased cell activity at concentrations less than ETPC
Effect on BPM (beats per minute) [1]: BPM decrease at concentrations less than ETPC
Arrhythmia-like waveforms (in words) [3]: induce arrhythmia-like waveforms
Concentration at which arrhythmia-like waveforms were observed [3]: 10 % of the ETPC
FPDc prolongation (in words) [3]: FPDc prolongation at concentrations lower than ETPC

CCOC(=O)N1CCC(=C2c3ccc(Cl)cc3CCc3cccnc32)CC1 [Loratadine]
Effect on Ampl (cell activity / cell viability) [1]: decreased the activity of cardiomyocytes at a concentration higher than ETPC

CCC(=O)C(CC(C)N(C)C)(c1ccccc1)c1ccccc1 (stereo not drawn) [Methadone]
Effect on Ampl (cell activity / cell viability) [1]: decreased the cell activity of cardiomyocytes at concentrations greater than ETPC
Effect on BPM (beats per minute) [1]: decreased BPM at a concentration greater than ETPC

COCCc1ccc(OCC(O)CNC(C)C)cc1 (stereo not drawn) [Metoprolol]
Effect on Ampl (cell activity / cell viability) [1]: decreased the activity of cardiomyocytes at a concentration higher than ETPC
Effect on BPM (beats per minute) [1]: BPM was decreased
Concentration at which FPDc prolongation was observed [3]: 6 % of the ETPC

Cc1cccc(C)c1OCC(C)N (stereo not drawn) [Mexiletine]
Effect on Ampl (cell activity / cell viability) [1]: decreased the activity of cardiomyocytes at a concentration higher than ETPC
Effect on BPM (beats per minute) [1]: BPM was decreased
Concentration at which FPDc prolongation was observed [3]: 1.2 times of the ETPC

COc1c(N2C[C@@H]3CCCN[C@@H]3C2)c(F)cc2c(=O)c(C(=O)O)cn(C3CC3)c12 [Moxifloxacin]
Effect on BPM (beats per minute) [1]: decreased BPM at a concentration greater than ETPC

NC(=O)c1cccnc1 [Nicotinamide]
Effect on Ampl (cell activity / cell viability) [1]: decreased the cell activity of cardiomyocytes at concentrations greater than ETPC
Effect on BPM (beats per minute) [1]: decreased BPM

COC(=O)C1=C(C)NC(C)=C(C(=O)OC)C1c1ccccc1[N+](=O)[O-] [Nifedipine]
Effect on Ampl (cell activity / cell viability) [1]: decreased the activity of cardiomyocytes at a concentration higher than ETPC

CCOC(=O)C1=C(C)NC(C)=C(C(=O)OC)C1c1cccc([N+](=O)[O-])c1 (stereo not drawn) [Nitrendipine]
Effect on Ampl (cell activity / cell viability) [1]: decreased the activity of cardiomyocytes at a concentration higher than ETPC
Concentration at which arrhythmia-like waveforms were observed [3]: 331.1 times of the ETPC

Cc1nccn1CC1CCc2c(c3ccccc3n2C)C1=O (stereo not drawn) [Ondansetron]
Effect on Ampl (cell activity / cell viability) [1]: decreased the activity of cardiomyocytes at a concentration higher than ETPC
Effect on BPM (beats per minute) [1]: decrease BPM
Arrhythmia-like waveforms (in words) [3]: caused arrhythmia-like waveforms
Concentration at which arrhythmia-like waveforms were observed [3]: 81 % of the ETPC

O=c1[nH]c2ccccc2n1C1CCN(CCCC(c2ccc(F)cc2)c2ccc(F)cc2)CC1 [Pimozide]
Effect on Ampl (cell activity / cell viability) [1]: decreased the activity of cardiomyocytes at a concentration higher than ETPC
Effect on BPM (beats per minute) [1]: decrease BPM
Arrhythmia-like waveforms (in words) [3]: caused arrhythmia-like waveforms

C=C[C@H]1C[N@@]2CC[C@H]1C[C@@H]2[C@@H](O)c1ccnc2ccc(OC)cc12 [Quinidine]
Effect on Ampl (cell activity / cell viability) [1]: decreased cell activity at concentrations less than ETPC
Effect on BPM (beats per minute) [1]: BPM decrease at concentrations less than ETPC
Arrhythmia-like waveforms (in words) [3]: induce arrhythmia-like waveforms
FPDc prolongation (in words) [3]: FPDc prolongation at concentrations lower than ETPC

COc1ccccc1OCC(O)CN1CCN(CC(=O)Nc2c(C)cccc2C)CC1 (stereo not drawn) [Ranolazine]
Concentration at which FPDc prolongation was observed [3]: 51 % of the ETPC
Concentration at which arrhythmia-like waveforms were observed [3]: 15.4 times of the ETPC

Cc1nc2n(c(=O)c1CCN1CCC(c3noc4cc(F)ccc34)CC1)CCCC2 [Risperidone]
Predicted risk, LR model of Blinova et al [4]: low-risk
Effect on Ampl (cell activity / cell viability) [1]: decreased the activity of cardiomyocytes at a concentration higher than ETPC
Effect on BPM (beats per minute) [1]: decrease BPM
Arrhythmia-like waveforms (in words) [3]: caused arrhythmia-like waveforms
Concentration at which arrhythmia-like waveforms were observed [3]: 555.6 times of the ETPC

CC(C)NCC(O)c1ccc(NS(C)(=O)=O)cc1 (stereo not drawn) [Sotalol]
Effect on BPM (beats per minute) [1]: BPM decrease at concentrations less than ETPC
Arrhythmia-like waveforms (in words) [3]: induce arrhythmia-like waveforms
FPDc prolongation (in words) [3]: FPDc prolongation at concentrations lower than ETPC

CC/C(=C(\c1ccccc1)c1ccc(OCCN(C)C)cc1)c1ccccc1 [Tamoxifen]
Effect on Ampl (cell activity / cell viability) [1]: decreased the activity of cardiomyocytes at a concentration higher than ETPC
Effect on BPM (beats per minute) [1]: BPM was decreased
Concentration at which arrhythmia-like waveforms were observed [3]: 142.9 times of the ETPC

CC(C)(C)c1ccc(C(O)CCCN2CCC(C(O)(c3ccccc3)c3ccccc3)CC2)cc1 (stereo not drawn) [Terfenadine]
Effect on Ampl (cell activity / cell viability) [1]: decreased the activity of cardiomyocytes at a concentration higher than ETPC
Effect on BPM (beats per minute) [1]: decrease BPM

COc1cc2c(Nc3ccc(Br)cc3F)ncnc2cc1OCC1CCN(C)CC1 [Vandetanib]
Effect on BPM (beats per minute) [1]: BPM decrease at concentrations less than ETPC
Arrhythmia-like waveforms (in words) [3]: induce arrhythmia-like waveforms
FPDc prolongation (in words) [3]: FPDc prolongation at concentrations higher than ETPC

COc1ccc(CCN(C)CCCC(C#N)(c2ccc(OC)c(OC)c2)C(C)C)cc1OC (stereo not drawn) [Verapamil]
Effect on Ampl (cell activity / cell viability) [1]: decreased the activity of cardiomyocytes at a concentration higher than ETPC
